Experimental data published in ChEMBL document CHEMBL1155584, “Bioactive compounds from Psorothamnus junceus” (J Nat Prod, 2000).
Values after ≈ are worked out from the molar mass of the structure shown.

How the values were obtained:
Format in all cases: functional
MCF7 = test: Cytotoxicity against human MCF7 cells by MTT assay
Procedure, shortened: (§1)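 Human tumour lines (A-549 lung carcinoma, MCF-7 breast carcinoma, HT-29 colon adenocarcinoma, SK-MEL-5 melanoma from an axillary node metastasis, Malme-3M melanoma from a lung metastasis) tested with a standard MTT protocol. Adriamycin served as the positive control. Results are reported as GI50.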

SK-MEL-5 = test: Cytotoxicity against human SK-MEL-5 cells by MTT assay; procedure, shortened: as §1
A549 = test: Cytotoxicity against human A549 cells by MTT assay; procedure, shortened: as §1
Malme-3M = test: Cytotoxicity against human MALME-3M cells by MTT assay; procedure, shortened: as §1
HT-29 = test: Cytotoxicity against human HT29 cells by MTT assay; procedure, shortened: as §1

COc1cccc2c1C(=O)c1c(O)c3c(c(O)c1C2=O)C[C@@](O)(C(=O)CO)C[C@@H]3O[C@H]1C[C@H](N)[C@H](O)[C@H](C)O1 [DOXORUBICIN] gave a GI50 (MCF7) of 0.2 µg/mL (≈ 0.368 µM), a GI50 (SK-MEL-5) of 0.03 µg/mL (≈ 0.0552 µM) and a GI50 (A549) of 0.04 µg/mL (≈ 0.0736 µM). It also gave a GI50 (Malme-3M) of 0.1 µg/mL (≈ 0.184 µM) and a GI50 (HT-29) of 0.06 µg/mL (≈ 0.11 µM).

With CC1=c2oc3c(c2C(=O)C(C)(C)C1=O)Oc1ccccc1C=3 [PSOROTHAMNONE B] the GI50 (MCF7) was 40 µg/mL (≈ 136 µM), the GI50 (SK-MEL-5) was 40 µg/mL (≈ 136 µM) and the GI50 (A549) was 30 µg/mL (≈ 102 µM). The GI50 (Malme-3M) was 40 µg/mL (≈ 136 µM) and the GI50 (HT-29) was 30 µg/mL (≈ 102 µM).

Molecule CC1(C)C(=O)C(=C2C=Cc3ccccc3O2)C(=O)C(C)(C)C1=O [EMORYDONE] has a GI50 (MCF7) of 3 µg/mL (≈ 9.67 µM), a GI50 (SK-MEL-5) of 3 µg/mL (≈ 9.67 µM) and a GI50 (A549) of 3 µg/mL (≈ 9.67 µM). The GI50 (Malme-3M) was 1 µg/mL (≈ 3.22 µM) and the GI50 (HT-29) was 4 µg/mL (≈ 12.9 µM).

CC(=O)C1=c2oc3c(c2Oc2ccccc21)C(=O)C(C)(C)C(=O)C=3C [PSOROTHAMNONE A] was tested, and the GI50 (MCF7) was 60 µg/mL (≈ 178 µM), the GI50 (SK-MEL-5) was 20 µg/mL (≈ 59.5 µM) and the GI50 (A549) was 40 µg/mL (≈ 119 µM). It also gave a GI50 (Malme-3M) of 60 µg/mL (≈ 178 µM) and a GI50 (HT-29) of 50 µg/mL (≈ 149 µM).

In the case of COC1=C(C)C(=O)C(C)(C)C(=O)/C1=C1\C=Cc2ccccc2O1 [DALRUBONE], the GI50 (MCF7) is reported as 1 µg/mL (≈ 3.22 µM), the GI50 (SK-MEL-5) is reported as 0.4 µg/mL (≈ 1.29 µM) and the GI50 (A549) is reported as 0.2 µg/mL (≈ 0.644 µM). The GI50 (Malme-3M) was 2 µg/mL (≈ 6.44 µM) and the GI50 (HT-29) was 0.02 µg/mL (≈ 0.0644 µM).
